Data set [1] can be described thus: Apparent permeability from apical to basolateral side in human Caco2 cells. Type of data set: ADME, cell-based. As to conditions: Caco-2. The procedure, abridged: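 Caco-2 cells (passage 50-60) were seeded at 60,000 cells/cm2 on polycarbonate Transwells and cultured 21-25 days. Transport buffer was HBSS with 2% DMA, pH 7.4. Compound was applied apically at 25 µM at 37°C. Only monolayers with TEER 400-500 Ω cm2 at start and end were used, with mannitol as an integrity probe. Papp = (dQ/dt)/(A×C0).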

A short description of data set [2]: Tmax in chimpanzee at 1 mg/kg, po. Type of data set: ADME, organism-based, Pan troglodytes. Also noted: dose 1 mg/kg, route oral. Particulars: in vivo. The procedure, abridged: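 Two male chimpanzees (58 and 72 kg), fasted overnight, dosed orally at 1 mg/kg as a suspension in 0.5% aqueous methylcellulose/Tang orange juice with 1% Tween 80 (1:1). Plasma sampled 0-96 h, parent measured by validated LC/MS/MS. Tmax taken from observed data by noncompartmental analysis; reported as median (min, max).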

A short description of data set [3]: AUC (infinity) in Sprague-Dawley rat at 1 mg/kg, iv. The data set is classed as ADME, organism-based. More on the design: time infinity, dose 1 mg/kg, route intravenous. As to conditions: plasma. The procedure, abridged: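 Male Sprague-Dawley rats (n=3 per route, 0.34-0.35 kg, cannulated), fasted ~18 h pre-dose and 4 h post-dose. Dosing was 1 mg/kg IV bolus in 20% ethanol/saline via the jugular cannula, or 5 mg/kg oral gavage in 0.5% aqueous methylcellulose. Jugular blood was sampled 0-96 h. Plasma was assayed by validated LC/MS/MS (LLOQ 1.00 ng/ml), and AUC(INF) was derived by noncompartmental mixed log-linear trapezoidal analysis.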

Data set [4] can be described thus: Oral bioavailability in beagle dog at 5 mg/kg. The data set is classed as ADME, organism-based, Canis lupus familiaris. Particulars: in vivo. The procedure, abridged:
(§1)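 Male beagle dogs (n=3), one-way IV/PO crossover with a one-week washout, fasted about 15 h before and 4 h after dosing. IV dose of 1 mg/kg as a saphenous bolus in N,N-dimethylacetamide:propylene glycol:water (1:7:2); PO dose of 5 mg/kg by gavage in 0.5% methylcellulose. Plasma sampled 0–96 h and assayed by LC/MS/MS (LLOQ 1.00 ng/ml). Noncompartmental analysis; CL = dose/AUC(INF) after IV; F from dose-normalized AUC ratio.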

Data set [5] in a line: Protein binding in human serum after 3 hrs by equilibrium dialysis. The data set is classed as ADME, cell-free. As to conditions: read-out: PB (converted). The procedure, abridged:
(§2)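 Equilibrium dialysis of serum spiked to final 12.8, 25.6 and 38.5 µM against 134 mM phosphate buffer, pH 7.4, through a 10,000 Da cutoff membrane. Cells rotated at 20 rpm, 37°C, 3 h. Percent unbound taken as buffer concentration divided by serum concentration.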

Data set [6] in a line: AUC (infinity) in chimpanzee at 1 mg/kg, po. Also noted: dose 1 mg/kg, route oral, time infinity. As to conditions: plasma. Type of data set: ADME, organism-based, Pan troglodytes. The procedure, abridged:
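Two fasted male chimpanzees (58, 72 kg) received 1 mg/kg orally as a suspension in 0.5% methylcellulose/orange drink with 1% Tween 80 (1:1). Blood was sampled 0-96 h post-dose. Plasma was assayed by validated LC/MS/MS (LLOQ 1.00 ng/ml). Noncompartmental analysis gave AUC(INF) by the mixed log-linear trapezoidal method, with Cmax observed directly; values are mean (min, max).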

A short description of data set [7]: Drug metabolism in beagle dog hepatocytes assessed as […] at 25 uM after 3 hrs by HPLC analysis. The data set is classed as ADME, cell-based, Canis lupus familiaris, Hepatocyte.
Data set [8] in a line: Protein binding in rat serum after 3 hrs by equilibrium dialysis. Particulars: read-out: PB (converted). The data set is classed as ADME, cell-free. The procedure, abridged:
as §2
A general note: Equilibrium dialysis compares concentrations on both sides of a semipermeable membrane.

The nature of data set [9]: Terminal half life in beagle dog at 1 mg/kg, iv. As to conditions: in vivo, read-out: beta t1/2 (converted). Also noted: dose 1 mg/kg, route intravenous. The data set is classed as ADME, organism-based, Canis lupus familiaris. The procedure, abridged:
as §1

Data set [10] has as its system Serum. Nature of the data set: Metabolic stability in human serum after 3 hrs by equilibrium dialysis. The data set is classed as ADME, cell-free. The procedure, abridged: (§3)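 Stability assessed in the serum samples from the equilibrium-dialysis setup: compound at final 12.8, 25.6 and 38.5 µM, dialysed against 134 mM phosphate buffer, pH 7.4, at 37°C with rotation at 20 rpm. Samples monitored for degradants over the 3-h incubation.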

Data set [11] is described as follows: Drug metabolism in beagle dog hepatocytes assessed as 7-hydroxycoumarin formation at 25 uM after 3 hrs by HPLC analysis. The data set is classed as ADME, cell-based, Canis lupus familiaris, Hepatocyte.
Data set [12] in a line: Protein binding in dog serum after 3 hrs by equilibrium dialysis. Type of data set: ADME, cell-free, Canis lupus familiaris. Particulars: read-out: PB (converted). The procedure, abridged: as §2
Data set [13] in a line: Terminal half life in Sprague-Dawley rat at 1 mg/kg, iv. Type of data set: ADME, organism-based. More on the design: dose 1 mg/kg, route intravenous. Particulars: in vivo, read-out: beta t1/2 (converted). The procedure, abridged:
(§4)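 Male Sprague-Dawley rats (n=3 per route, 0.34–0.35 kg) with jugular cannulas, fasted about 18 h before and 4 h after dosing. IV dose of 1 mg/kg in 20% ethanol/saline; oral dose of 5 mg/kg by gavage in 0.5% methylcellulose. Plasma sampled 0–96 h and assayed by LC/MS/MS (LLOQ 1.00 ng/ml). Noncompartmental analysis.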

For data set [14], the system named is Liver microsome. The experiment in a line: Drug metabolism in human liver microsomes assessed as DPH-123554 metabolite formation at 100 uM after 1 hr in presence of NADPH and ketoconazole. Type of data set: ADME. (In general: Microsomes from liver hold many membrane-bound enzymes, among them those of drug oxidation.)
A short description of data set [15]: Oral bioavailability in chimpanzee at 1 mg/kg. As to conditions: Pan troglodytes, in vivo.
Data set [16] can be described thus: Terminal half life in Sprague-Dawley rat at 5 mg/kg, po. The data set is classed as ADME, organism-based. Also noted: dose 5 mg/kg, route oral. Particulars: in vivo, read-out: beta t1/2 (converted). The procedure, abridged: as §4
The nature of data set [17]: AUC (infinity) in beagle dog at 1 mg/kg, iv. Type of data set: ADME, organism-based, Canis lupus familiaris. Also noted: time infinity, dose 1 mg/kg, route intravenous. Particulars: plasma. The procedure, abridged:
(§5)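 Male beagle dogs (n=3, 10.1-12.7 kg) in a one-way IV/PO crossover with one-week washout, fasted ~15 h pre-dose and 4 h post-dose. Dosing was 1 mg/kg IV bolus into the saphenous vein in DMA:propylene glycol:water (1:7:2), or 5 mg/kg gavage in 0.5% methylcellulose. Blood was sampled 0-96 h. Plasma was assayed by LC/MS/MS (LLOQ 1.00 ng/ml) with noncompartmental analysis; Cmax was observed directly.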

A short description of data set [18]: Drug metabolism in beagle dog hepatocytes assessed as decrease of compound level at 25 uM after 3 hrs by HPLC analysis. As to conditions: read-out: Drug metabolism. The data set is classed as ADME, cell-based, Canis lupus familiaris, Hepatocyte. The procedure, abridged:
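Mouse, rat, dog, monkey and human hepatocytes (trypan blue viability checked) at 1.0×10^6 cells/ml in Krebs-Henseleit buffer were incubated with 25 µM compound, in duplicate. Conditions were 37°C, 95/5 O2/CO2, orbital shaking, 3 h. 7-Ethoxycoumarin and 7-hydroxycoumarin (100 µM) served as positive controls, with a cell-free negative control. Reactions were quenched with ice-cold acetonitrile, then sonicated and centrifuged; supernatants were analysed by LC/MS/MS.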

Data set [19] has as its system Liver microsome. The experiment in a line: Drug metabolism in human liver microsomes assessed as BMS-572273 metabolite formation at 100 uM after 1 hr in presence of NADPH and ketoconazole. Type of data set: ADME.
Data set [20] relates to Serum. The experiment in a line: Metabolic stability in dog serum after 3 hrs by equilibrium dialysis. Type of data set: ADME, cell-free, Canis lupus familiaris. The procedure, abridged: as §3
Data set [21] in a line: Cmax in beagle dog at 5 mg/kg, po. Also noted: dose 5 mg/kg, route oral. The data set is classed as ADME, organism-based, Canis lupus familiaris. Particulars: in vivo. The procedure, abridged: as §5
A short description of data set [22]: Drug metabolism in bile duct-cannulated Sprague-Dawley rat bile assessed as BMS-572273 metabolite level at 30 mg/kg, po after 12 hrs by LC-MS/MS analysis. Also noted: dose 30 mg/kg, route oral. The data set is classed as ADME, organism-based. As to conditions: in vivo. The procedure, abridged: (§6)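 Male bile-duct-cannulated Sprague-Dawley rats (n=3), fasted overnight, received 30 mg/kg by gavage in 0.5% methylcellulose. Urine and bile were collected 0-12 h and pooled by equal percentage weight across animals, then centrifuged. Supernatants were profiled by LC/MS/MS. Bile was also treated with β-glucuronidase in pH 4.8 acetate buffer, 37°C, 16 h.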

Data set [23] can be described thus: Drug metabolism in bile duct-cannulated Sprague-Dawley rat urine assessed as DPH-124921metabolite level at 30 mg/kg, po after 12 hrs by LC-MS/MS analysis. Type of data set: ADME, organism-based. Also noted: dose 30 mg/kg, route oral. As to conditions: in vivo. The procedure, abridged:
as §6

A short description of data set [24]: Drug metabolism in bile duct-cannulated Sprague-Dawley rat bile assessed as DPH-123554 metabolite level at 30 mg/kg, po after 12 hrs by LC-MS/MS analysis. The data set is classed as ADME, organism-based. Particulars: in vivo. Also noted: dose 30 mg/kg, route oral. The procedure, abridged: as §6

As usually defined, the Papp A→B is the apparent permeability from the apical to the basolateral side of a cell layer. Usually Tmax stands for the time at which the peak concentration occurs. By AUC(0-inf) is commonly meant total exposure, with the tail of the curve extrapolated. A high value points to more exposure. As a reminder, the bioavailability is the share of a dose that reaches the circulation, judged against a reference dose that is usually intravenous. High values mean good availability, low ones poor availability. As usually defined, the Cmax is the peak of the concentration-time curve. As for `CC[C@@H](C)Nc1nc(C)nc2c(-c3ccc(OC)nc3C)c(C)nn12` [PEXACERFONT], the apparent permeability from apical to basolateral (Papp A→B) in [1] came to 17 ×10⁻⁶ cm/s. For the same compound, the Tmax in data set [2] was 2 h. The AUC(0-inf) in data set [3] turned out to be 2.9 µM·h; in data set [6], 13.9 µM·h; in data set [17], 4.3 µM·h. Further, the bioavailability in data set [4] turned out to be 58.8%; in [15], 58.5%. The fraction unbound at 3 h in [5] was 0.039; in data set [8], 0.064; in data set [12] it was 0.048. The Drug metabolism entry in data set [7] is listed as “metabolite_detected”; in data set [11], “metabolite_detected”; in the data set with Liver microsome [14], “metabolite_not_detected”; in the data set with Liver microsome [19], “metabolite_not_detected”. The half-life in data set [9] was 2630 min; in data set [13], 810 min; in data set [16] it was 829 min. The Stability result with Serum [10] and in the data set with Serum [20] was “Stable” each time. Further, the metabolised at 3 h, 25 µM in data set [18] came out at 61%. In data set [21], the concentration peaked (Cmax) at 1800 nM.
For the compound `COc1ccc(-c2c(C)nn3c(O)nc(C)nc23)c(C)n1`, the Drug metabolism result in data set [22] is “metabolite_detected”.
In the case of `COc1ccc(-c2c(C)nn3c(N)nc(C)nc23)c(C)n1`, in data set [23], the Drug metabolism result was “metabolite_detected”.
For `CC[C@@H](C)Nc1nc(C)nc2c(-c3ccc(O)nc3C)c(C)nn12`, in [24], the Drug metabolism entry is reported as “metabolite_detected”.
